Experimental data: paper PMC11471106 (Drug Design, Development and Therapy, 2024)

Test system: MCF-7 cells
Test: Inhibition of [125I]I-AM uptake into MCF-7 cells by blocking agents
Format: cell-based
Settings: blocking agent at 1 mm
In short: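 Blocking uptake study in MCF-7 cells, cultured and given radiotracer as in the standard uptake assay (serum-free MEM + 0.2% BSA, 37 °C, gamma counting of lysate versus medium). Cells were treated separately with unlabelled parent compound, tamoxifen or 17β-estradiol, each at one stated concentration. Groups were compared by one-way ANOVA with Tukey's multiple comparison test.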

SMILES | effect on uptake of [125I]I-AM into MCF-7 cells
C[C@]12CC[C@@H]3c4ccc(O)cc4CC[C@H]3[C@@H]1CC[C@@H]2O [estradiol, 17 β -estradiol] | not inhibited
CC/C(=C(\c1ccccc1)c1ccc(OCCN(C)C)cc1)c1ccccc1 [tamoxifen] | significantly inhibited
